Columns and labels:
[1] = Hill slope value of the compound
[2] = species on record: Mus musculus; assay: Antinociception by tail-flick test in male ICR mice after intrathecal (i.t.) injection; format: functional
In short: (§1)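 Male ICR mice injected intrathecally, free-hand between L4 and L6 while unanesthetized. Tail-flick latency was read before treatment (control 2-4 s) and 5 min after injection, with a 10 s cutoff. The result was expressed as %MPE = [(test − control)/(10 − control)] × 100. There were 8-12 mice per dose and at least four doses, and ED50 with 95% CL came from unweighted least-squares linear regression.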

[3] = system: Mus musculus; assay: Antinociception by tail-flick test in male ICR mice after intrathecal (i.t.) injection, at 32.5 mg/kg; format: functional; in short: as §1
[4] = biological target: T1, Neuronal acetylcholine receptor; alpha4/beta2 (Rattus norvegicus, UniProt P09483+P12390); assay: Inhibition of [3H]-nicotine binding at the nicotinic acetylcholine receptor alpha4-beta2; format: protein-complex assay
[5] = biological target: T1, Neuronal acetylcholine receptor; alpha4/beta2; assay: Inhibition of [3H]epibatidine binding at the nicotinic acetylcholine receptor alpha4-beta2 in male rat cerebral cortex; format: tissue-based
[6] = biological target: T1, Neuronal acetylcholine receptor; alpha4/beta2; assay: Non-specific binding in presence of 300 uM nicotine at nicotinic acetylcholine receptor alpha4-beta2 in rat cerebral cortex membranes; format: cell membranes, Membrane
[7] = biological target: T1, Neuronal acetylcholine receptor; alpha4/beta2; assay: Inhibition of […] binding at the nicotinic acetylcholine receptor alpha4-beta2 in male rat cerebral cortex; format: tissue-based
In short: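 Male rat cerebral cortex homogenate (3 mg wet weight) was incubated with 0.5 nM [3H]epibatidine and 10-12 test concentrations, in buffer at pH 7.4 with 1% DMSO final, for 4 h at room temperature. Nonspecific binding was defined with 300 µM (-)-nicotine. Samples were filtered on PEI-soaked GF/B and counted by scintillation. IC50 came from at least three independent experiments by nonlinear regression, and Ki by Cheng-Prusoff.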

[8] = system: Mus musculus; assay: Antinociception by tail-flick test in male ICR mice after intrathecal (i.t.) injection at 112 mg/kg; format: functional; in short: as §1

T1 sequence (P09483 whole entry): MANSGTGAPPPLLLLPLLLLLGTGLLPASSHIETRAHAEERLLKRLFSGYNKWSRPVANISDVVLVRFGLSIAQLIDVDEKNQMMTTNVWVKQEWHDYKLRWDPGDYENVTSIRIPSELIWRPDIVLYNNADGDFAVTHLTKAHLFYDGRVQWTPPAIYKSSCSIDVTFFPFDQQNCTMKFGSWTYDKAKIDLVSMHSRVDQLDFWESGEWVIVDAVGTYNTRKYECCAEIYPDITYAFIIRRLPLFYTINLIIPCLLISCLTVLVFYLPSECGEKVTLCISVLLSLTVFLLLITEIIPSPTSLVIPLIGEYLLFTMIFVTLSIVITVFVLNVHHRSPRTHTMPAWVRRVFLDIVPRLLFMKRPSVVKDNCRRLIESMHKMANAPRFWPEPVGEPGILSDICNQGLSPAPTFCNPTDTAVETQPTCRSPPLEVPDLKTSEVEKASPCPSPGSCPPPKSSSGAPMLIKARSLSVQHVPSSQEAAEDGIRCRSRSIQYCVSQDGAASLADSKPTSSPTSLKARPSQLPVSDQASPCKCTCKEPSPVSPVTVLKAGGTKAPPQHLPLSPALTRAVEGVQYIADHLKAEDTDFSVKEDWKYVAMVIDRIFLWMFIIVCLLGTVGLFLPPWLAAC
T1 sequence (P12390 whole entry): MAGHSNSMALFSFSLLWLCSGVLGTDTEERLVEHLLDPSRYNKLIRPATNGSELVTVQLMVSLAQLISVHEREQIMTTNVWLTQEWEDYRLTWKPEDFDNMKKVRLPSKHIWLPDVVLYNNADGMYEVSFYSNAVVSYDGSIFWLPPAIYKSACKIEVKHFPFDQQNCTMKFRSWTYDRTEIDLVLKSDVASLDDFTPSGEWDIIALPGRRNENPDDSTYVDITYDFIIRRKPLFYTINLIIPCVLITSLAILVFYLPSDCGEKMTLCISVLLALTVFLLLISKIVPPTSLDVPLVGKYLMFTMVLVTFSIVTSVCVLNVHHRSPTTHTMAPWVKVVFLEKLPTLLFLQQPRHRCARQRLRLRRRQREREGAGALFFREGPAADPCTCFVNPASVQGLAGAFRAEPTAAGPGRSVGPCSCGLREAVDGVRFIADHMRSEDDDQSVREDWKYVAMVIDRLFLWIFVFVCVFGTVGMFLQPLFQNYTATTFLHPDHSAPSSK

SMILES	Hill coefficient [1]	ED50 [2] [nM mouse-1]	Ki [4] [nM]	other results
Oc1ccc(C2CC3CCC2N3)cn1 (stereo not drawn)	1	52.4	–	–
CN(C)c1ccc(C2CC3CCC2N3)cn1 (stereo not drawn)	1	–	–	inhibition in vivo at 32.5 mg/kg [3]: 10%
CN1CCCC1c1ccc(O)nc1 (stereo not drawn)	–	–	1070	–
Clc1ccc([C@@H]2C[C@H]3CC[C@@H]2N3)cn1 [(+)-EPIBATIDINE]	–	0.5	–	–
c1cncc(C2CC3CCC2N3)c1 (stereo not drawn) [DESCHLOROEPIBATIDINE]	0.8	0.2	–	Ki [5]: 0.02 nM; Ki [6]: 0.031 nM
O=c1ccc(C2CC3CCC2N3)c[nH]1 (stereo not drawn)	–	–	–	Ki [7]: 107 nM
Fc1ccc(C2CC3CCC2N3)cn1 (stereo not drawn)	0.9	0.31	–	–
CN1CCCC1c1ccc(N)nc1 (stereo not drawn)	–	–	81	–
Clc1ccc([C@H]2C[C@@H]3CC[C@H]2N3)cn1 [(-)-EPIBATIDINE]	–	0.6	–	–
Nc1ccc(C2CC3CCC2N3)cn1 (stereo not drawn)	1	–	–	Ki [5]: 1.3 nM; inhibition in vivo at 112 mg/kg [8]: 27%
Brc1ccc(C2CC3CCC2N3)cn1 (stereo not drawn)	0.9	0.33	–	Ki [5]: 0.023 nM
CN1CCCC1c1ccc(Cl)nc1 (stereo not drawn)	–	–	0.63	–
CN1CCCC1c1ccc(F)nc1 (stereo not drawn)	–	–	1.03	–
Ic1ccc(C2CC3CCC2N3)cn1 (stereo not drawn)	–	–	–	Ki [5]: 0.07 nM; Ki [6]: 0.48 nM
CN1CCC[C@H]1c1cccnc1 [NICOTINE]	0.9	74	–	–
CN1CCCC1c1ccc(Br)nc1 (stereo not drawn)	–	–	0.45	–

Source: ChEMBL document CHEMBL1134519, “Synthesis, nicotinic acetylcholine receptor binding, and antinociceptive properties of 2-exo-2-(2'-substituted 5'-pyridinyl)-7-azabicyclo[2.2.1]heptanes. Epibatidine analogues” (J Med Chem, 2001)
